Sampled rows, rich in hits. Any-hit rate of the full collection: about 5%.
Mdm2-MdmX inh: inhibitors of human Mdm2-MdmX association, primary screen, cell-based, luminescence, split luciferase, SaOS-2, uHTS | Protein Mdm4 (Homo sapiens) + E3 ubiquitin-protein ligase Mdm2 (Homo sapiens), … | inhibition, % at 8 µM | actives 3% (n = 330,000) | SaOS-2 split-luciferase Mdm2/MdmX complementation;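 active = inhibition of at least 50% at 8 µM in the primary screen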
Target sequence (O15151 whole entry, looked up): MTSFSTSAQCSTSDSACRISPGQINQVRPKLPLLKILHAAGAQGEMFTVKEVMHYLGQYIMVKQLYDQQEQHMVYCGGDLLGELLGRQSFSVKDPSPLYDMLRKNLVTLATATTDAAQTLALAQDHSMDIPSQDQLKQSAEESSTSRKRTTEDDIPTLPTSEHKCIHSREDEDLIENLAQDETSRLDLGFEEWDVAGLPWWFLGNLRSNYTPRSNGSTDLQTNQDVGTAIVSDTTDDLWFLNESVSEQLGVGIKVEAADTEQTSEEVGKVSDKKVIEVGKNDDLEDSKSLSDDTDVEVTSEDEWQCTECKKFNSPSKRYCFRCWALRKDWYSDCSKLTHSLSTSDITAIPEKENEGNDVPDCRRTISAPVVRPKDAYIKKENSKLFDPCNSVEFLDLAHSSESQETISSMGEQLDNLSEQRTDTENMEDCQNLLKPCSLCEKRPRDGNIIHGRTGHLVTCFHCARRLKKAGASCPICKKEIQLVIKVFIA
Target sequence (Q00987 whole entry, looked up): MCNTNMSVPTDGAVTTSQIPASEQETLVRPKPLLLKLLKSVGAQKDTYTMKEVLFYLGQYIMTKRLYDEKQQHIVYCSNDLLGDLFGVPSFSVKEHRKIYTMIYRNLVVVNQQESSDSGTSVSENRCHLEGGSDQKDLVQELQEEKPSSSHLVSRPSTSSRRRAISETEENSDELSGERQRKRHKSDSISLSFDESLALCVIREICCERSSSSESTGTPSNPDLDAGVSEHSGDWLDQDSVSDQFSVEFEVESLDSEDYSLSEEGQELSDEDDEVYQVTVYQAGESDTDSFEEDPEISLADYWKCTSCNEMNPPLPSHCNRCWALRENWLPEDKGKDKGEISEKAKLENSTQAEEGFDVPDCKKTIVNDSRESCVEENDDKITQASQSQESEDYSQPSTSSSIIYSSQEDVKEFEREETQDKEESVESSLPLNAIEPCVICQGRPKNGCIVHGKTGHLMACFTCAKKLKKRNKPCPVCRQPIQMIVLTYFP
T cruzi inh: inhibitors of intracellular T. cruzi growth, primary screen, luminescence, NIH3T3 host cells | T. cruzi beta-gal in NIH3T3, 90 h | actives 1.4% (n = 300,000) | inhibition, % (test concentration not listed);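 active = mean inhibition across valid replicates above about 55%, limit read from the data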;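 also: signal also drops with host cell toxicity which is not excluded here; higher percent means less beta-gal luminescence so fewer parasites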
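Test system: β-gal T. cruzi (Tulahuen C4) inside NIH/3T3 cells / Quantity: 5,000 cells/well / Measured by: luminescence from GalScreen with 0.05% NP40, read after 60 min / Medium: DMEM plus 2% FBS / Measure: parasite load inhibition, % / Reagent: Tulahuen C4 trypomastigotes, 5000/well / Schedule: co-culture of at least 90 h after 3 h attachment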
CHOP UPR activ: activators of apoptotic CHOP UPR arm, primary screen, cell-based, CHO-CHOP luciferase reporter, luminescence, uHTS; activation, % at 10 µM; AID 449763, 2010; UPR activation; percent of tunicamycin response over DMSO baseline; actives 0.34% (n = 330,000);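 active = at 10 µM dose, activation of 40% or more, normalized to positive control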
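measured by = luciferase luminescence | assay system = CHO-CHOP cells, stable luciferase reporter of PERK-eIF2a-CHOP signalling | amount = 500 reporter cells seeded per well | timing = 6 h compound exposure at 37 °C after overnight seeding | controls = positive tunicamycin 10 µg/mL, negative DMSO alone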
UPR XBP1 act: activators of adaptive XBP1 UPR arm, primary screen, cell-based, CHO-XBP1 luciferase reporter, luminescence, uHTS | IRE1-XBP1 UPR activation; percent of tunicamycin response, DMSO as zero | activation, % at 20 µM | actives 0.33% (n = 330,000) | AID 463104, 2010;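 active = versus positive control, 20 µM dose yields 30% or more activation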
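Material – CHO cell line with stable XBP1 luciferase reporter · Buffer or medium – F12 plus 10% FBS · Compound – single point, 20 µM final compound, 1% DMSO · Schedule – 16-18 h cell attachment at 37 °C, then 6 h compound exposure · Signal – Steady-Glo luminescence read · Benchmarks – high control tunicamycin 10 µg/mL final, low control DMSO vehicle only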
CSC inhib: cancer stem cell viability inhibitors, primary screen, luminescence; cancer stem cell-like cells viability; inhibition, % at 7.5 µM; actives 1.1% (n = 300,000); in the data active = inhibition above about 75%; tested in HMLE shEcad cells
Beta apoptosis: inhibitors of cytokine-induced beta cell apoptosis, primary screen, luminescence; actives 0.8% (n = 300,000); protection from apoptosis, % (concentration not given with the values); INS-1E cytokine-induced death, ATP luminescence, 48 h; percent of positive-control rescue, neutral wells zero;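 active = Every replicate reaches about 75%, or at least half do and their mean reaches it too, limit read from the data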;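 also: higher means more ATP so stronger rescue from cytokine killing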
Each line names hits and unclear results; the compound was inactive in the other large screens.

COCCNC(=O)CCC1CCN(Cc2ccc(-c3ccccc3)cc2)CC1	T cruzi inh 58 (no result: Beta apoptosis)
Cc1ccnc(NC(=O)C(C)N2C(=O)c3ccccc3S2(=O)=O)c1 (centres undefined)	none
CCOC(=O)N1CCC2(CC1)C(C#N)=C(N)OC1=C2C(=O)CC(C)C1 (centres undefined)	none
Cc1ccc(Sc2ccc(CO)cc2[N+](=O)[O-])cc1	none
C=CC(=O)NCC1OCCc2ccccc21 (centres undefined)	none
CCN1CCN(c2ccc(S(=O)(=O)N3CCCCC3)cc2NC(=O)c2ccc(C)o2)CC1	T cruzi inh 55
Cc1ccc(NC(=O)C2CCN(c3cnccn3)CC2)cc1C	T cruzi inh 64
COc1ccc(/C=C/C(=O)OCCCN(C)C)cc1	T cruzi inh 57.5
Cc1ccc(C)c(N/C(N)=N/c2nc(C)cc(C)n2)c1	T cruzi inh 64.7
CCc1ccc(C(C)NC(=O)/C=C/c2ccc(Br)cc2)cc1 (centres undefined)	none (no result: CSC inhib)
CN(CC(=O)Nc1ccc(S(=O)(=O)N2CCCC2)cc1)Cc1ccc(Cl)cc1	T cruzi inh 57.4
CCN(CC)CCC(c1ccc(N(C)C)cc1)c1c(OC)cc(OC)c2ccc(=O)oc12 (centres undefined)	none
Fc1ccc(C2NCCn3cccc32)cc1 (centres undefined)	none
Cc1cccc(N(CC(=O)NC2CCCC2)C(=O)c2cc3cc4cccc(C)c4nc3s2)c1C	T cruzi inh 57
O=C(Cc1cccc2ccccc12)NCCOc1ccccc1F	none (no result: CSC inhib)
O=C(N/N=C\c1ccc([N+](=O)[O-])o1)c1cncc(Br)c1	T cruzi inh 58.0 (no result: Beta apoptosis)
Cc1cc(C)n(-c2nc(NCCC(C)C)c3c4c(sc3n2)COC(C)(C)C4)n1	T cruzi inh 76 (no result: Mdm2-MdmX inh, CHOP UPR activ, UPR XBP1 act, CSC inhib, Beta apoptosis)
O=C1SC(SC(=Nc2ccccc2)Nc2ccccc2)C(=O)N1c1ccccc1 (centres undefined)	none
COc1ccccc1N(CC(O)Cn1c2ccccc2c2ccccc21)S(=O)(=O)c1ccccc1 (centres undefined)	T cruzi inh 63
O=C(CN1CCOCC1)N/N=C/c1c(O)ccc2ccccc12	Beta apoptosis 84
CC(C)(C)c1ccc(C(=O)NC(=S)NNC(=O)c2cccs2)cc1	T cruzi inh 56 (no result: Mdm2-MdmX inh, CHOP UPR activ, UPR XBP1 act)
COc1ccc(CN2CCCC(C(=O)Nc3cccc(-n4cccn4)c3)C2)cc1 (centres undefined)	none
CCOC(=O)c1sc(NC(=O)Nc2ccccc2Cl)cc1C	T cruzi inh 65, CSC inhib 94
Cc1ccccc1C(=O)N(Cc1cccs1)C1CCS(=O)(=O)C1 (centres undefined)	none
O=C(COc1ccccc1)NC1CCN(Cc2ccccc2)CC1	none
CCN(CC)c1ccc(NC(=O)COc2ccc(N(C)S(=O)(=O)c3cccs3)cc2)cc1	T cruzi inh 61
COc1ccc(CCN2CCCC(CN(C)C(=O)c3ccoc3C)C2)cc1 (centres undefined)	none
O=C1OC(COc2ccc(Br)cc2)CN1c1ccccc1 (centres undefined)	none
CCN1C(=O)c2cccc3c(S(=O)(=O)Nc4ccc(OC)cc4OC)ccc1c23	none
C[C@@H](C(=O)NCCc1ccccc1F)N1C(=O)N2CCc3c([nH]c4ccccc34)[C@@]2(C)C1=O	none
O=S(=O)(c1ccc(Cl)cc1)N1CCN(C2CCN(Cc3ccccc3)CC2)CC1	T cruzi inh 60.6
O=C(c1ccc(Br)s1)N1CCN(c2ccccn2)CC1	none
O=C(Nc1ccc([N+](=O)[O-])cn1)c1cc(-c2cccc(Cl)c2)nc2ccccc12	T cruzi inh 56.3
Cc1ccc(CN(C(=O)Cc2cccs2)C(C(=O)NC2CCCC2)c2ccncc2)cc1 (centres undefined)	T cruzi inh 58.6
COc1ccc(C(=O)N2CCN(C(=O)Cc3ccccc3)CC2)cc1	none
CCN1CCN(S(=O)(=O)c2c[nH]c(C(=O)OC)c2)CC1	none
CCOC(=O)C1(Cc2cccc(OC)c2)CCCN(Cc2c(C)nn(C(C)C)c2C)C1 (centres undefined)	T cruzi inh 64
CCOC(=O)CC1C(=O)NCCN1C(=O)c1c(Cl)cccc1Cl (centres undefined)	none (no result: CSC inhib, Beta apoptosis)
COCCN=c1scc(-c2ccco2)n1/N=C/c1ccc(O)c(O)c1O	none (no result: T cruzi inh)
COc1ccc(-c2nn(-c3ccccc3)cc2/C=N/Nc2ccc3ccccc3n2)cc1OC	Beta apoptosis 86.2
C/C(Cl)=C\Cn1c(O)c(N=NC(N)=S)c2ccccc21	T cruzi inh 60.5
O=C(NC1CCCC1)C(c1ccccc1)N(Cc1cccnc1)C(=O)Cc1cccs1 (centres undefined)	T cruzi inh 66.6
O=C(Nc1ccncc1)c1ccc(-c2ccccc2)cc1	T cruzi inh 58
CC(C)C[C@H](NC(=O)c1nc[nH]c1C(=O)NCc1ccc(CNC(=O)OC(C)(C)C)cc1)C(=O)OC(C)(C)C	none
O=S(=O)(c1cccc(Br)c1)N1CCN(c2ccnc3cc(Cl)ccc23)CC1	none
O=C(O)c1cn(-c2ccccc2)nc1-c1ccncc1	none
COC(=O)C1=CN(Cc2ccc(OC)c(OC)c2)C=C(C(=O)OC)C1c1cccc(OC)c1OC	T cruzi inh 61
CCCC(=O)NC(c1ccco1)c1cc([N+](=O)[O-])c2cccnc2c1O (centres undefined)	CSC inhib 77.4
CCOc1ccccc1NC(=O)c1csc(C)c1C	none
COc1cc([N+](=O)[O-])c(N2CCOCC2)c([N+](=O)[O-])c1OC	T cruzi inh 75
CN(c1ccc(OCC(=O)OCC(=O)Nc2ccccc2)cc1)S(=O)(=O)c1cccs1	none
Cc1cc(C)cc(NC(=O)c2cnn(-c3ccccc3)c2C2CCNCC2)c1	none
O=C1c2cccc3c(N4CCCCC4)ccc(c23)C(=O)N1c1ccccc1O	none
COc1cccc(CN(C)C(=O)c2cc(COc3ccc4ncccc4c3)on2)c1	Beta apoptosis 76
O=C(CCCCn1c(=O)c2ccccc2n(Cc2ccccc2)c1=O)NC1CCN(Cc2ccccc2)CC1	T cruzi inh 59.4
COc1ccc(C)cc1NC(=O)C1CCN(C(=O)Cc2ccccc2)CC1	none

Source: PubChem BioAssay
